Laboratory results taken from article PMC9044198 (RSC Advances, 2021).
Entries after “also recorded” stand apart in the source; their conditions may differ. Like-named read-outs stand apart in the source and are kept apart here.

Columns and labels:
α-glucosidase [1] = target: T1, α-glucosidase (Saccharomyces cerevisiae, UniProt P53341); conditions: reported in the literature; cited from earlier work
[2] = target: α-glucosidase (Saccharomyces cerevisiae, EC 3.2.1.20) (Saccharomyces cerevisiae, UniProt P53341); assay: Assay of α-glucosidase inhibitory activity; type: biochemical; conditions: for inhibitory effect on α-glucosidase (in words): 1-deoxynojirimycin as control
α-glucosidase [3] = target: T1, α-glucosidase; assay: Inhibitory kinetic analysis; type: biochemical
α-glucosidase [4] = target: T1, α-glucosidase; assay: Fluorescence quenching and UV-Vis absorption spectra of α-glucosidase; type: binding; conditions: Stern–Volmer analysis and UV-Vis absorption spectra at 298 K
Outline: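 Tryptophan fluorescence was excited at 280 nm and emission recorded at 300–500 nm. Test compound (0–8.0 × 10−5 mol L−1) was added to α-glucosidase (1 U mL−1) and incubated 30 s at 298 K before reading. Data were fitted to the Stern–Volmer equation F0/F = 1 + Kqτ0[Q], with τ0 = 6.2 ns. The same method was run at 273, 298 and 310 K for thermodynamic parameters. UV-Vis spectra (200–600 nm) were taken of enzyme (1.0 × 10−5 mol L−1) with compound at 0–9.0 × 10−5 mol L−1.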

T1 sequence (P53341 whole entry): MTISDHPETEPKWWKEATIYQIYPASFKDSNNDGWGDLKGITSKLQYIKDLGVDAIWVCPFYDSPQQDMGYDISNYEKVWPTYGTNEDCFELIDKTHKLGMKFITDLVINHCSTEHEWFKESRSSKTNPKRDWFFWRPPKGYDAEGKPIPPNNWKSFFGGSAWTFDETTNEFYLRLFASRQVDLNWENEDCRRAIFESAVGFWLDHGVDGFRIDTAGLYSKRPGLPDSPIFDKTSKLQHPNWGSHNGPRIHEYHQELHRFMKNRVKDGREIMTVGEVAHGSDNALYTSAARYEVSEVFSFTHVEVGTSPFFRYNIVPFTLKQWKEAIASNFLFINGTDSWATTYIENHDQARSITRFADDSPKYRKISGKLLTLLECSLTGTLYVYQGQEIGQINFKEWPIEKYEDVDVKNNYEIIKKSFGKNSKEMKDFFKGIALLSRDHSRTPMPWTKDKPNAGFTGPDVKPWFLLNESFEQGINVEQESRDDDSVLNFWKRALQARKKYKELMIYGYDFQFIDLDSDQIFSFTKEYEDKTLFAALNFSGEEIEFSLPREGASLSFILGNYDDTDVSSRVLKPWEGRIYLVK
Sequence of α-glucosidase (Saccharomyces cerevisiae, EC 3.2.1.20) (P53341 whole entry): as above

For `OC[C@H]1NC[C@H](O)[C@@H](O)[C@@H]1O` [1-Deoxynojirimycin], the “reversibility of α-glucosidase inhibition” value (α-glucosidase [1]) is given as “reversibly inhibit”.

Work on `O=c1cc(-c2ccccc2)oc2cc(OCCCCCN3C[C@H](O)[C@@H](O)[C@H](O)[C@H]3CO)cc(O)c12` [compound 4, 5-Hydroxy-2-phenyl-7-((5-((2R,3R,4R,5S)-3,4,5-trihydroxy-2-(hydroxymeth-yl)-piperidin-1-yl)pentyl)oxy)-4H-chromen-4-one] yielded an IC50 [2] of over 100000 nM.

With `O=c1cc(-c2ccccc2)oc2cc(OCCCCCCCCN3C[C@H](O)[C@@H](O)[C@H](O)[C@H]3CO)cc(O)c12` [compound 5, 5-Hydroxy-2-phenyl-7-((8-((2R,3R,4R,5S)-3,4,5-trihydroxy-2-(hydroxymeth-yl)-piperidin-1-yl)octyl)oxy)-4H-chromen-4-one] the IC50 [2] was 5560 ± 240 nM and the “inhibitory effect on α-glucosidase (in words)” value [2] was “superior inhibition effects compared to 1-deoxynojirimycin”.

With `O=c1cc(-c2ccccc2)oc2cc(OCCCCCCCCCCCN3C[C@H](O)[C@@H](O)[C@H](O)[C@H]3CO)cc(O)c12` [compound 6, 5-Hydroxy-2-phenyl-7-((11-((2R,3R,4R,5S)-3,4,5-trihydroxy-2-(hydroxymethyl)-piperidin-1-yl)undecyl)oxy)-4H-chromen-4-one] the Ki (α-glucosidase [3]) was 210 nM, the “reversibility of α-glucosidase inhibition” value (α-glucosidase [3]; 0.0, 0.5, 1.0 μM of compound, varying enzyme concentration) was “reversible” and the inhibition type (α-glucosidase [3]; Lineweaver–Burk plot) was “mixed competitive; also recorded: mixed-type inhibitor; also recorded: mixed competition type”. For the same compound, the IC50 [2] was 510 ± 20 nM, the “inhibitory effect on α-glucosidase (in words)” value [2] was “superior inhibition effects compared to 1-deoxynojirimycin” and the “α-glucosidase inhibitory activity, fold higher than 1-deoxynojirimycin” value ([2]; ratio of IC50 values) was “up to 16 fold”. The fluorescence quenching mechanism (α-glucosidase [4]) was “static fluorescence quenching”.
